# Screening data: PubChem, several laboratories
# GSTO1 inh: counter-screen for RBBP9 inhibitors: inhibitors of human GSTO1; P78417; recombinant GSTO1, activity-based probe fluorescence polarization; inhibition, % at 5.96 µM; hit rate 1.1% among 300,000;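 active means inhibition above the campaign mean inhibition plus 3 SD, cut at about 35% in these data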;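 further: 0% = GSTO1-1 with DMSO and 100% = wells lacking GSTO1-1 enzyme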
# proCasp3 act: activates human procaspase-3 | P42574 | recombinant procaspase-3 D3A, Ac-DEVD-pNA absorbance 405 nm | activation, % at 8.5 µM | hit rate 0.11% among 330,000 | AID 463141;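 active means activation above the mean of all tested compounds plus 3 SD, cut at about 21% in these data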;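 further: 0% = DMSO alone and 100% = DMSO wells spiked with extra 5 µM PC-3 D3A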
#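 System: Procaspase-3 D3A mutant. Medium: Zinc-free 300 mM NaCl, 50 mM HEPES, 0.01% Triton X-100. Schedule: 1 h preincubation plus 2 h reaction at 25 °C. Measured by: 405 nm absorbance of p-nitroaniline, reads at 0 and 120 min. Read-out: percent activation relative to control range.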
# Apaf-1 inh: inhibitors of human Apaf-1 apoptosome; hit rate 0.71% among 330,000; O14727; reconstituted apoptosome caspase-3 activity, DEVD-Rh110 fluorescence; inhibition, % at 20 µM; active means inhibition of at least 40% at 20 µM;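 further: plate controls were DMSO wells for no effect and DEVD-CHO caspase inhibitor wells for full effect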
#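 Assay system: Apoptosome proteins | Medium: pH 7.5 Hepes buffer with CHAPS, BSA, DTT | Also added: Cytochrome c and DEVD-Rh110 substrate | Times: 30 min plus 50 min, RT | Detection: Rhodamine 110 fluorescence at Ex 480/Em 540 nm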
# EBNA-1 inhibitor: blocks EBNA-1 binding to DNA | AID 1950 | EBNA-1 DNA binding, fluorescence polarization | hit rate 0.34% among 300,000 | inhibition, % at 14.8 µM; in the data active means inhibition above about 28%
# procasp7 counter: counter-screen for procaspase-3 activators: activators of human procaspase-7. P55210. recombinant procaspase-7, Ac-DEVD-pNA absorbance 405 nm; D23A/D198A/D206A triple mutant, cannot self-cleave; scale: DMSO 0, 5 µM enzyme 100. activation, % at 8.5 µM. hit rate 0.093% among 330,000. AID 463210;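 active means percent activation above the screen-wide mean plus 3 SD, cut at about 25% in these data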
#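 buffer or medium = Zinc-free HEPES/NaCl buffer, pH 7.4 | material = Procaspase-7 triple mutant (PC-7 D3A) | input = 2 µM procaspase-7 mutant as dispensed | signal = Epi-absorbance of released pNA at 405 nm, two timepoints | timing = 1 h preincubation, 2 h reaction | replicates = singlicate compound testing | evaluation = % activation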
# ZTA DNA inh: ZTA (EBV) inhibition in EBNA-1 counter-screen | AID 2234 | hit rate 0.15% among 320,000 | inhibition, % at 11 µM | ZTA-DNA binding, fluorescence polarization | P03206; in the data active means inhibition above about 33%
# EBNA-1 confirm: EBNA-1 (EBV) inhibition, confirmation; Recombinant EBNA-1 DBD, Cy5-DNA fluorescence polarization; inhibition, % at 14.8 µM; hit rate 35% among 830; shares compounds with EBNA-1 inhibitor;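 active means mean inhibition across replicates above a set limit taken from the earlier primary screen, cut at about 28% in these data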;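 further: plate controls were EBNA-1 protein with DMSO for no effect and wells lacking EBNA-1 for full effect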
# ZTA counter trip: counter-screen for EBNA-1 inhibitors: Epstein-Barr virus ZTA inhibitors, triplicate. shares compounds with EBNA-1 inhibitor. Zta-ZRE DNA binding, Cy5 fluorescence polarization. inhibition, % at 11.1 µM. 830 tested, under 10 active;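 active means mean inhibition over triplicates above a set limit taken from the primary EBNA-1 screen, cut at about 37% in these data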;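 further: purified full length Zta protein with Cy5 labeled ZRE DNA probe; 0% = Zta with DMSO and 100% = wells lacking Zta protein; inhibitors lower polarization by freeing the labeled DNA probe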
# * marks the source's active call; other numbers are inactive results; / = no result given. This is a sample that favours compounds with a hit; in the whole collection about 1.8% have one here.
SMILES,GSTO1 inh,proCasp3 act,Apaf-1 inh,EBNA-1 inhibitor,procasp7 counter,ZTA DNA inh,EBNA-1 confirm,ZTA counter trip
O=C(Nc1ccc(N2CCOCC2)c2nonc12)C1CCCC1,4,-10,21,17,-1,8,/,/
CN(Cc1cccc(F)c1)C(=O)c1cccc(S(=O)(=O)N2CCN(Cc3ccccc3)CC2)c1,-3,1,13,0,9,-5,/,/
COc1cc2sc(-c3ccccc3OC)c(-c3ccc(OCCN4CCOCC4)cc3)c2cc1OC,/,1,27,/,-1,/,/,/
Cc1ccc(Nc2nc(Oc3ccc(OCc4ccccc4)nn3)nc(N3CCOCC3)n2)cc1,2,2,15,32*,4,-6,3,-5
CCc1ccc(NC(=O)CCCNC(=O)Cn2cnc3sc(C)c(C)c3c2=O)cc1,6,7,2,62*,14,10,31*,-10
CCN1CCN(c2ccc(NC(=O)c3ccccc3F)cc2Cl)CC1,16,2,-2,16,0,12,/,/
CN(C(=S)Oc1ccc(C(=O)Nc2ccccc2)cc1)c1ccccc1,-6,4,-4,5,14,-13,/,/
COc1ccc(/C=C/C(=O)Oc2ccc(C)c(C)c2)cc1OC,-1,8,9,0,8,21,/,/
CCCCn1c(CN2C(=O)c3ccccc3C2=O)nc2ccccc2c1=O,0,12,8,32*,-4,25,31*,13
COc1ccc(O)c(/C=N/NC(=O)CCC(=O)Nc2ccc(C)cc2)c1,3,0,2,50*,-12,10,0,6
Cc1csc(NC(=O)CSc2nc3sc(C)c(C)c3c(=O)[nH]2)n1,-88,-9,8,53*,-24,4,-2,-13
COc1ccc(-c2nc(SCC(=O)Nc3nccs3)c(-c3ccc(Cl)cc3)[nH]2)cc1,1,13,21,73*,-4,4,32*,-2
COc1cc(NC(=O)CSc2nc3ccccc3c(=O)n2C)ccc1NC(=O)c1ccco1,19,1,1,40*,2,-1,28*,6
Cc1ccc(C)c(NC(=O)C2CC(=O)N(C3CCCCC3)C2)c1 (configuration not stated),0,-2,2,-3,11,-12,/,/
Cc1ccc(S(=O)(=O)c2c(N)n(CCC(C)C)c3nc4ccccc4nc23)cc1,-1,20,19,12,24,17,/,/
CC(=O)N1CCN=C1SCc1ccc(C(F)(F)F)cc1,-1,-2,-2,41*,3,-9,-9,-2
CCc1nnc(NC(=O)CSc2ccc(-c3nc4ccc(C)cc4[nH]3)cn2)s1,1,-1,13,45*,13,-6,15,-2
COc1ccc(NC(=O)Nc2ccccc2F)cc1Cl,4,2,-5,89*,-13,-22,22,14
Cc1ccc(NC(=O)CN2C(=O)N/C(=C/c3cccn3-c3ccc(C(=O)O)cc3)C2=O)cc1,37*,-6,/,37*,-2,23,16,40*
Cc1ccccc1C(=O)N1CCC(C(=O)OCc2ccccc2Cl)CC1,/,3,24,/,3,2,/,/
CC(Sc1nnnn1-c1ccc(O)cc1)C(=O)NNC(=O)c1ccc(F)cc1 (configuration not stated),/,-9,13,/,-2,2,/,/
COc1ccc(NC(=O)Nc2ccccc2F)cc1,17,-3,-14,12,4,-2,/,/
Cc1cc2c(Nc3ccc(C(=O)O)cc3)ncnc2s1,0,-1,-11,97*,-2,14,-9,-12
O=[N+]([O-])c1ccc(N2N=C(c3ccccc3)CC2c2ccccc2O)cc1 (configuration not stated),/,/,28,/,/,/,/,/
COc1ccc(C(=O)Nc2ccc(C3(C#N)CCCC3)cc2)cc1,1,4,0,56*,12,18,13,2
SMILES,GSTO1 inh,proCasp3 act,Apaf-1 inh,EBNA-1 inhibitor,procasp7 counter,ZTA DNA inh,EBNA-1 confirm,ZTA counter trip
C=CC[C@@H](Cc1ccc(F)cc1)C(=O)OC[C@@H]1CCCN1C(=O)[C@@H](CC=C)CC(=O)N[C@H](CO)Cc1ccccc1,/,3,29,/,-8,/,/,/
Cn1c(SCC(=O)NC2CCS(=O)(=O)C2)nc2ccccc21 (configuration not stated),/,8,-6,/,-11,/,/,/
CC1=CC2=NC(=O)/C(=C\c3cn(C)c4ccccc34)C(=N)N2O1,0,-3,7,40*,-3,-10,91*,2
CCC(=O)NC(=S)Nc1ccc(NC(=O)c2ccc(C)c([N+](=O)[O-])c2)cc1,-5,-1,14,43*,2,1,33*,5
CCCCNC(=O)C1c2ccccc2Oc2ccccc21,13,-3,0,-5,5,-20,/,/
Nc1c(C(=O)Nc2ccc3c(c2)OCCO3)nnn1Cc1cccc(Br)c1,-8,-9,12,36*,-5,-1,30*,1
COc1cc(C(=O)NC2CC(C)(C)Cc3c2cnn3-c2ccccc2)cc(OC)c1OC (configuration not stated),-1,5,9,32*,3,2,34*,1
COC(=O)c1ccc(N2CCN(C)CC2)c(NC(=O)c2ccc(Br)o2)c1,-2,12,8,-2,11,-3,/,/
CCc1ccc(NC(=O)CCC(=O)Nc2nnc(C(C)C)s2)cc1,1,4,-2,40*,1,-2,10,-3
CCN(CC(=O)Nc1c(F)cccc1F)C(=O)c1cccc(-n2cnnn2)c1,/,/,-2,/,/,/,/,/
N#C/C(=C\c1cn(CCOc2ccccc2F)c2ccccc12)C(=O)NCc1cccs1,-2,-17,5,124*,-12,20,26,-5
CCCC(=O)Nc1ccc2nc(SCC(=O)Nc3ccc(N4CCOCC4)c(Cl)c3)sc2c1,3,-1,8,67*,7,16,71*,4
COc1cccc(N2CC(O)=C(c3nc4ccccc4c(=O)[nH]3)C2=N)c1,-12,1,13,67*,-1,-17,125*,1
O=C(Cn1cnc2ccccc2c1=O)Nc1nc2ccccc2s1,-3,4,2,45*,8,5,55*,2
